Test [1] relates to Glutamate [NMDA] receptor. The test can be described thus: Ability to displace [3H]TCP from PCP receptor in guinea pig membranes; No inhibition. It is filed as cell membranes, Cavia porcellus. The method, boiled down: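 Guinea pig brain crude P2 membranes (500 µg protein) incubated with 5 nM [3H]TCP in 5 mM Tris-HCl pH 7.4, 0.5 mL, 60 min at 4 °C; stopped by ice-cold buffer and filtration through polyethylenimine-soaked (0.3%) glass-fiber filters, washed twice. Nonspecific binding with 10 µM cyclazocine. Screened at 100, 1000 and 10,000 nM; duplicates.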

Test [2] concerns the target Kappa-type opioid receptor (Cavia porcellus, UniProt P41144). The test can be described thus: Ability to displace [3H]bremazocine from opioid receptor kappa in guinea pig brain membranes; No inhibition. It is filed as cell membranes. The method, boiled down:
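Kappa sites labeled with 2 nM [3H]bremazocine on guinea pig brain P2 membranes (500 µg protein) in 10 mM Tris-HCl pH 7.4, 0.5 mL, with 100 nM DAGO and 100 nM DSTLE to mask mu/delta; 90 min at 25 °C. Terminated by ice-cold buffer and glass-fiber filtration. Screened at 100, 1000 and 10,000 nM; duplicates.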

The target in another test is D(2) dopamine receptor (Rattus norvegicus, UniProt P61169). The test can be described thus: Ability to displace [3H]sulpiride from dopamine receptor D2 in rat brain. The format is tissue-based. The method, boiled down: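 Rat (male Sprague-Dawley) brain P2 membranes, 500 µg protein, with 5 nM [3H]-(-)-sulpiride in 50 mM Tris-HCl pH 7.7 + 120 mM NaCl, 60 min at 25 °C; haloperidol 1 µM for nonspecific binding; filtration, two washes.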

Test [3] has as its target Glutamate [NMDA] receptor. The test can be described thus: Ability to displace [3H]TCP from PCP receptor in guinea pig membranes. The format is cell membranes, Cavia porcellus. The method, boiled down: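 Guinea pig brain (minus cerebella) crude P2 membranes, 500 µg protein, incubated with 5 nM [3H]TCP in 5 mM Tris-HCl pH 7.4 for 60 min at 4 °C. Filtered on polyethylenimine-soaked glass-fiber filters; nonspecific binding defined with 10 µM cyclazocine. […] Duplicates, 2–3 experiments; IC50 converted to Ki by Cheng-Prusoff (Kd 25 nM).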

The source of these data is ChEMBL document CHEMBL1126201, “Synthesis, characterization, and biological evaluation of a novel class of N-(arylethyl)-N-alkyl-2-(1-pyrrolidinyl)ethylamines: structural requirements and binding affinity at the sigma receptor” (J Med Chem, 1992).

The term Ki denotes a dissociation constant, usually derived from enzyme kinetics or from competition with a known ligand. A low value points to a stronger hold on the target.

Chain of Kappa-type opioid receptor (P41144 whole entry): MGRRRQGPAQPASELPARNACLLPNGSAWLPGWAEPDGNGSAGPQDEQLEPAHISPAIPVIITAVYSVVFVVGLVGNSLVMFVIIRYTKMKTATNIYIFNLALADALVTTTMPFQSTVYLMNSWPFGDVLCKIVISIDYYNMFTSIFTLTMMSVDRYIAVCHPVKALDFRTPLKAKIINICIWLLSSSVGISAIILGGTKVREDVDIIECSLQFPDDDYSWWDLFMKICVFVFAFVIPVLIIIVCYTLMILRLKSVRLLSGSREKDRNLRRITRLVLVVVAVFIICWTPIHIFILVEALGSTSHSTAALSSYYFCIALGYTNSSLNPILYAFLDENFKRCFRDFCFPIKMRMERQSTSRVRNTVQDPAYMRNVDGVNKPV
Chain of D(2) dopamine receptor (P61169 whole entry): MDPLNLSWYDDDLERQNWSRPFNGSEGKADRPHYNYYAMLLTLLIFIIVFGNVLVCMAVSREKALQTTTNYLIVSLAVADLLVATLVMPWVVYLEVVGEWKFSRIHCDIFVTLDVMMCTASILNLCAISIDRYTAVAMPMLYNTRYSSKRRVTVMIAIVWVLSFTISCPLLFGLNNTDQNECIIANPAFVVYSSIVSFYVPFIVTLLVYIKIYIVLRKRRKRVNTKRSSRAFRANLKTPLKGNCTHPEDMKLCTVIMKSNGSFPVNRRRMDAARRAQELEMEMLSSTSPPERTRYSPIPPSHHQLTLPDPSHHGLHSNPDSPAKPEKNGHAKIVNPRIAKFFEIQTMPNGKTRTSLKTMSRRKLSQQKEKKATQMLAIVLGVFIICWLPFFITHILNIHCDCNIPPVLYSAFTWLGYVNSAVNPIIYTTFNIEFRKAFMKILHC

Turning to `CCN(CCc1ccc(Cl)c(Cl)c1)CCN1CCCC1`, the inhibition constant Ki entry is “Not Active” in test [1], “Not Active” in test [2] and 1.66 µM at D(2) dopamine receptor.

Take `CN(CCc1cccc(Cl)c1)CCN1CCCC1`: the Ki result in test [1] is “Not Active”; in test [2], “Not Active”; at D(2) dopamine receptor, 6.5 µM.

As for `CN(CCc1ccc(Cl)c(Cl)c1)CCN1CCCCC1`, the values for the Ki entry (in test [1]; in test [2]; at D(2) dopamine receptor) were “Not Active”, “Not Active” and 1.21 µM, respectively.

For the compound `CN(CCN1CCCC1)Cc1ccc(Cl)c(Cl)c1`, the inhibitory constant (Ki) entry in test [1] was “Not Active”; in test [2] it was “Not Active”; on D(2) dopamine receptor, 1.3 µM.

With `CCN(CC)CCN(C)CCc1ccc(Cl)c(Cl)c1`, the inhibitory constant (Ki) entry in test [1] is “Not Active”; in test [2] it was “Not Active”; on D(2) dopamine receptor, 3.01 µM.

Turning to `CN(CCc1ccc(Cl)c(Cl)c1)CCN1CCCC1`, the results for the Ki result (in test [1]; in test [2]; at D(2) dopamine receptor) were “Not Active”, “Not Active” and 1.11 µM, respectively.

Consider `C[C@@H](CN1CCCC1)N(C)CCc1ccc(Cl)c(Cl)c1`, for which the figures for the Ki result (in test [2]; in test [3]; on D(2) dopamine receptor) were “Not Active”, 3.04 µM and 11.2 µM, respectively.

Consider `CN(CCc1ccc(Cl)c(Cl)c1)CCN1CCCCCC1`, for which the figures for the Ki result (in test [2]; in test [3]; on D(2) dopamine receptor) were “Not Active”, 6.94 µM and 6.75 µM, respectively.
